Only some compounds are listed: those with a hit (about 2.9% of all), similar ones and a draw of the others.
S1P1 ag pot: S1P1 agonists and agonism potentiators, primary screen, cell-based, primary and confirmation screens, CRE-bla reporter | 56,000 tested, 0.57% active | Sphingosine 1-phosphate receptor 1 (Homo sapiens), P21453 | activation, % at 9.5 µM | S1P1 CRE-bla cells, forskolin, beta-lactamase FRET, potentiator mode; S1P1 agonist co-added at EC20, 2 nM; 100% = saturating reference agonist, 0% = basal;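 active = activation above a cutoff set at the mean activation of all tested compounds plus 3 SD, cut at about 54% in these data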;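 also: forskolin at 4 µM as EC80 and the EC20 agonist is SEW2871; 100% = SEW2871 at its EC100 plus forskolin at EC80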
S1P3 ag: human S1P3 receptor agonists, primary screen, cell-based, primary and confirmation, NFAT-BLA reporter; S1P3 NFAT-BLA reporter cells, agonism, FRET ratio; relative to 1 µM S1P, basal subtracted; activation, % at 4.5 µM; 60,000 tested, 0.1% active; AID 373, 2006;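 active = activation above the screen-wide mean plus 3 SD, cut at about 4.5% in these data, passing the limit was not always enough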
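Benchmarks: high control 1 µM S1P / System: stable CHO line with human S1P3, Gα16, NFAT-BLA reporter / Dosing: single compound concentration, 4.5 µM final / Timing: 4 h compound at 37 °C, 2 h substrate at RT / Measured by: FRET β-lactamase substrate fluorescence, excitation 405 nm, 460/535 nm emission ratio, background-subtracted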
5-HT1A blocker: human 5-HT1a receptor antagonists, primary screen, cell-based, CHO, Ga15 NFAT-bla reporter. inhibition, % at 10 µM. 62,000 tested, 0.68% active. 5-hydroxytryptamine receptor 1A (Homo sapiens), P08908. CHO 5-HT1a Ga15 NFAT-bla reporter, antagonist mode;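 active = inhibition above the mean of all tested compounds plus 3 SD, cut at about 43% in these data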;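 also: receptor stimulated by 5-CT agonist at 100 nM near EC80; beta-lactamase reporter measured by ratiometric fluorescence of a cleavable substrate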
5HT1E ag: 5-HT1E receptor agonists, primary screen, cell-based, HTS; CHO 5-HT1E Ga15 NFAT-bla reporter, FRET; 0% DMSO wells, 100% control agonist wells; activation, % at 6 µM; 65,000 tested, 0.69% active; AID 574, 2007;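 active = activation above a set limit, the screen-wide mean activation plus 3 SD, cut at about 8.5% in these data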;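 also: 100% = positive control agonist at 1 µM giving full maximal response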
Target sequence (P28566 whole entry, looked up): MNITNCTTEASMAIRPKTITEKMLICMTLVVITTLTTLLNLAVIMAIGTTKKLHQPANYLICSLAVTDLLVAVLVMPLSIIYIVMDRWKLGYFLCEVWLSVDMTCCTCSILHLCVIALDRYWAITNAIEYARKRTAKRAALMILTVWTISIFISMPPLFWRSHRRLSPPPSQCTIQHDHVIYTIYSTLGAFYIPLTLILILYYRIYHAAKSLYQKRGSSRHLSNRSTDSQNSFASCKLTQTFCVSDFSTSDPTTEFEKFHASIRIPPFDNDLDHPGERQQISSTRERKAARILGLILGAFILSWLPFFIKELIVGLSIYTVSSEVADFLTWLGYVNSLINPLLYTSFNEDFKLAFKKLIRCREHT
5HT1E antag: 5-HT1E receptor antagonists, primary screen, cell-based, HTS; 5-hydroxytryptamine receptor 1E (Homo sapiens), P28566; CHO 5-HT1E Ga15 NFAT-bla reporter, FRET, antagonist; inhibition, % at 6 µM; 65,000 tested, 0.99% active;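 active = inhibition above a set limit, the mean inhibition across every tested compound plus 3 SD, cut at about 29% in these data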;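 also: signal is the 460 over 535 nm emission ratio of beta-lactamase substrate; 0% = agonist plus DMSO wells and 100% = wells without agonist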
HTR1A agonist: human 5-HT1a receptor agonists, primary screen, cell-based, CHO, Ga15 NFAT-bla reporter | AID 567, 2006 | 5-hydroxytryptamine receptor 1A (Homo sapiens), P08908 | CHO 5-HT1a Ga15 NFAT-bla reporter, FRET ratio; 0% basal, 100% maximal reference agonist | 65,000 tested, 0.56% active | activation, % at 10 µM;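 active = activation above the screen-wide mean activation plus 3 SD, cut at about 19% in these data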;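 also: 0% = DMSO wells and 100% = 5-CT at EC100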
* = called active by the depositor; x = no result given.

SMILES	S1P1 ag pot	S1P3 ag	5-HT1A blocker	5HT1E ag	5HT1E antag	HTR1A agonist
COc1ccc(C2C=C(c3ccc(Br)s3)Nc3ncnn32)cc1OC (stereo not given)	-29	0	34	0	34*	-2
Cc1ccccc1S(=O)(=O)Cc1ccc(C(=O)NCc2cccnc2)o1	-1	0	7	-1	-2	-1
COc1cc2c(cc1NC(=O)CCCN1C(=O)CCC1=O)oc1ccccc12	-6	-1	-8	0	-2	11
CCOc1ccc(S(=O)(=O)Nc2cc(OC)ccc2OC)cc1	11	-1	52*	0	65*	-2
N#Cc1ccccc1NC(=O)CSc1nccn1CCc1ccccc1	x	-1	-5	0	-7	0
Clc1ccccc1OCCCCN1CCCC1	-30	-1	17	15*	4	-1
CCOC(=O)c1cnn(CC2CCCCC2)c1N	-22	0	0	0	2	1
CCOc1ccc(-c2nnc(-c3ccco3)o2)cc1OCC	99*	0	-14	0	-1	-2
CCOC(=O)c1cc2sccc2n1CC(=O)N1CCc2ccccc21	x	x	25	1	44*	-1
CCCc1cc(C(=O)N(C2CCCCC2)C2CCCCC2)no1	13	58*	3	0	3	-2
Cc1cccc(-c2nc(CSCC(=O)N3CCN(Cc4ccc5c(c4)OCO5)CC3)c(C)o2)c1	58*	0	13	0	6	-1
CCCc1cc(=O)oc2c(C)c3occ(C)c3cc12	x	0	40	0	39*	-1
Cc1ccccc1-c1nc(CN2CCC(C(=O)NCCCN3CCCC3)CC2)c(C)o1	4	0	-11	17*	1	-1
CCCCSc1nnc2nc(C)cc(C)n12	-7	0	0	1	2	0
O=C1c2oc3ccc(F)cc3c(=O)c2C(c2cccc(O)c2)N1CCCN1CCOCC1 (stereo not given)	3	0	-14	30*	-1	0
O=c1cc(-c2c(F)c(F)c(F)c(F)c2F)oc2c(F)c(F)c(F)c(F)c12	x	x	99*	-2	102*	-10
COc1cc2c(cc1OC)C1=C(C#N)CC/C(=N\S(=O)(=O)c3ccccc3)N1CC2	-34	2	5	1	66*	3
Cc1ccc(-c2nc3nc4ccccc4nc3n2Cc2ccco2)cc1	48	1	50*	0	28	-3
CCOc1cc(S(=O)(=O)N2CCOCC2)ccc1F	6	1	-13	0	-2	4
OC(c1cccc(OCc2ccccc2)c1)c1nnc(-c2ccccc2)o1 (stereo not given)	111*	0	5	-1	-3	-3
CN(C)CCOc1ccccc1Cc1ccccc1	-8	-2	x	16*	-7	2
COc1ccccc1N1CCN(Cc2ccsc2)CC1	-8	0	29	21*	0	40*
CCCCCC(=O)N(O)C1CC(=O)N(c2ccccc2)C1=O (stereo not given)	7	0	3	0	12	-4
N#Cc1c(-c2cccs2)cc(-c2cccnc2)nc1N	-16	-1	6	1	44*	3
CS(=O)(=O)N(CC(=O)N1CCCCCC1)c1ccccc1	-4	-1	12	32*	-2	-1
SMILES	S1P1 ag pot	S1P3 ag	5-HT1A blocker	5HT1E ag	5HT1E antag	HTR1A agonist
CCOc1ccc(-c2nnc(-c3cccs3)o2)cc1OCC	104*	0	-5	0	-7	1
COc1ccc(OC)c(CN2CCN(c3ccccc3OC)CC2)c1	-3	-1	53*	5	7	-2
CCCCOc1ccccc1NC(=O)CC1SC(=NCC)N(CC)C1=O (stereo not given)	5	-1	10	0	2	1
OC(COCc1ccccc1)CN1CCN(c2ccccc2F)CC1 (stereo not given)	-15	-1	22	1	6	2
CC(NC(=O)C1CC2CCCC(C1)C2=O)c1ccccc1 (stereo not given)	8	-1	8	0	-1	0
Cc1ccc(S(=O)(=O)n2nc(-c3ccc(Cl)cc3)nc2NCc2ccco2)cc1	x	-1	31	0	9	1
C=C(C)Cn1c(CCCNC(=O)CCC)nc2ccccc21	x	x	11	0	8	-5
COC(=O)CSc1ncnc2c1sc1nc(-c3ccco3)c3c(c12)CC(C)(C)OC3	9	11	x	0	1	1
O=C1N(CN2CCC3(CC2)OCCO3)c2ccccc2C12OCCCO2	-7	0	-10	0	0	-3
COC(=O)c1ccc2c(=O)n(Cc3ccc4c(c3)OCO4)c(SCC(=O)N3CCCC3)nc2c1	x	x	5	-5	12	96*
CC(C)CC(c1nnnn1Cc1ccco1)N1CCN(c2cccc(Cl)c2)CC1 (stereo not given)	5	-1	46*	-2	13	5
COc1ccc(CC(=O)Nc2cccc(-c3nnc(-c4ccccc4)o3)c2)cc1OC	44	-2	16	0	18	1
COCCn1c(SCc2c(F)cccc2Cl)nc2c1c(=O)[nH]c(=O)n2C	12	-3	x	0	-1	-1
CCCCC(=O)Nc1ccc(C(=O)N2CCN(C)CC2)cc1	x	0	-6	1	-7	0
CC(C)C(C(=O)Nc1ccc(N2CCOCC2)cc1)N1C(=O)c2ccccc2C1=O (stereo not given)	-20	-1	-14	0	-8	2
CCn1c(=NC(=O)c2ccc(N3C(=O)CCC3=O)cc2)sc2c(OC)ccc(OC)c21	-48	-1	12	2	31*	1
O=C(Nc1nc(-c2cc(Cl)sc2Cl)cs1)c1cccs1	35	0	49*	1	-1	279*
Cc1n[nH]c(C)c1S(=O)(=O)Nc1ccc2c(c1)OCCO2	-10	-1	0	-1	-3	-1
O=C(CCn1nnc2ccccc21)Nc1nnc(Cc2ccc(F)cc2)s1	-6	-2	6	13*	3	-1
